Assay results: ChEMBL document CHEMBL1135819, “N-[3-(1H-imidazol-4-ylmethyl)phenyl]ethanesulfonamide (ABT-866, 1),(1) a novel alpha(1)-adrenoceptor ligand with an enhanced in vitro and in vivo profile relative to phenylpropanolamine and midodrine” (J Med Chem, 2002)
The source made the active and inactive calls. The calls are words filed in the database; no cut-off is given here.

What was measured:
[1] = molecular target: T1, Alpha-1B adrenergic receptor (Mesocricetus auratus, UniProt P18841); experiment: Binding affinity towards hamster cloned Alpha-1B adrenergic receptor; value ranges from (2.0 -4.4); design: species or system Cricetulus griseus
T1 sequence (P18841 whole entry): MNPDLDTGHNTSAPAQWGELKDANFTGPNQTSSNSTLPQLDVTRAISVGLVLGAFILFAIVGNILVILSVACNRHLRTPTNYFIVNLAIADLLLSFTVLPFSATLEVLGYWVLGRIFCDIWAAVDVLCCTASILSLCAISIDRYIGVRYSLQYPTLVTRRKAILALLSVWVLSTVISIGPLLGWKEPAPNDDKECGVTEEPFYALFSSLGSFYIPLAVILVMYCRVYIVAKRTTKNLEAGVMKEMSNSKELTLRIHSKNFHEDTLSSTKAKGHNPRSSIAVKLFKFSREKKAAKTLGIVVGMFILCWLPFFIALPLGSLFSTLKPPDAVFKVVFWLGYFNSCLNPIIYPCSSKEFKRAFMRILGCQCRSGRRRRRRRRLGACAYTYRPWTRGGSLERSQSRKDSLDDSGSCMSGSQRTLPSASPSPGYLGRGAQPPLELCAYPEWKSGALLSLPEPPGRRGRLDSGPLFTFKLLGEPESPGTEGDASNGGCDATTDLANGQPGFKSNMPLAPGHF

Rattus norvegicus [2] = organism: Rattus norvegicus; experiment: (§1) In vitro percent efficacy of compound was tested in rat aorta; type: functional
In short: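 Isolated tissue contraction: agonist dose–response curves run in rat aorta (α1D) and rat spleen (α1B). Efficacy is the percent response relative to phenylephrine. EC50 is taken as the dose contracting the tissue 50%. Data reported ± SEM.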

[3] = molecular target: T2, Alpha-1D adrenergic receptor (Rattus norvegicus, UniProt P23944); experiment: Binding affinity towards rat cloned Alpha-1D adrenergic receptor; value ranges from (1.3 -1.6)
T2 sequence (P23944 whole entry): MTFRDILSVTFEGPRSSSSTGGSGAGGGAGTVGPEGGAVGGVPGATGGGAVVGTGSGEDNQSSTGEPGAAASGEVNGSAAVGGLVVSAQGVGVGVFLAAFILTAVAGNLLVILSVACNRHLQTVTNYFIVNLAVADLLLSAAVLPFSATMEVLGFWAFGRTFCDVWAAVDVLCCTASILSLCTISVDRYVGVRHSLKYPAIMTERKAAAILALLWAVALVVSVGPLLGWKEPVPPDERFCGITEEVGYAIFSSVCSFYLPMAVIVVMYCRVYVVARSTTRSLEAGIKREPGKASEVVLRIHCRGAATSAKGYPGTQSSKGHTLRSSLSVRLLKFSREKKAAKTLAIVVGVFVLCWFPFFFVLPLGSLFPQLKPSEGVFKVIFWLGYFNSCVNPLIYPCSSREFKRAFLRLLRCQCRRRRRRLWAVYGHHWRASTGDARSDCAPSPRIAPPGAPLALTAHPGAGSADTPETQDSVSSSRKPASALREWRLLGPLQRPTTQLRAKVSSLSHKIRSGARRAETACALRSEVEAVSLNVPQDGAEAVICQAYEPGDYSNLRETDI

Canis familiaris [4] = experiment: Dose corresponding to a 20 mmHg increase in mean arterial pressure (MAP) was determined in vivo in isoflurane anesthetized female beagles; type: functional, Canis lupus familiaris, Beagle, Artery
In short: (§2)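 Female beagles under isoflurane anesthesia; MAP by chronically implanted telemetry transducer/transmitter, IUP by urethral catheter, recorded simultaneously. Increasing iv doses given; maximal effect of each dose taken within 1 min of dosing. Doses giving 5 mmHg IUP rise (IUP ED5) and 20 mmHg MAP rise (MAP ED20) calculated, nmol/kg, mean ± SEM, n ≥ 4.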

Canis familiaris [5] = experiment: Dose corresponding to a 5 mmHg increase in Intraurethral pressure (IUP) was determined in vivo in isoflurane anesthetized female beagles; type: functional, Canis lupus familiaris, Beagle; in short: as §2
Oryctolagus cuniculus = organism: Oryctolagus cuniculus; experiment: In vitro percent efficacy of compound was tested in rabbit urethra; type: functional
[6] = molecular target: T3, Alpha-1A adrenergic receptor (Rattus norvegicus, UniProt P43140); experiment: Binding affinity towards rat submaxillary gland Alpha-1 adrenergic receptor; value ranges from (0.12 - 0.15)
T3 sequence (P43140 whole entry): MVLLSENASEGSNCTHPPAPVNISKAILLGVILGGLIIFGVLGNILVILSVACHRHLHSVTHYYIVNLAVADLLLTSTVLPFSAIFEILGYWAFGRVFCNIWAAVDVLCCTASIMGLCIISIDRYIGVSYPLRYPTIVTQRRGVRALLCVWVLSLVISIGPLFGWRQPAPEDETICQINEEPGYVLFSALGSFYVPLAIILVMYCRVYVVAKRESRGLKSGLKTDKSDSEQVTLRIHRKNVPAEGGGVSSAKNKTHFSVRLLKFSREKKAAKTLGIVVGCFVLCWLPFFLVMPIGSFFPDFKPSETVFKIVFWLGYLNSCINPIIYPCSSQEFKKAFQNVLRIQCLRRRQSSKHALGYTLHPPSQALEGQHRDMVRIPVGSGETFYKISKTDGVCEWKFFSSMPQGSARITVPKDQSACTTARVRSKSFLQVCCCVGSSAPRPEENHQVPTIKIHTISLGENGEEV

[7] = molecular target: T4, Alpha-1B adrenergic receptor (Rattus norvegicus, UniProt P15823); experiment: Antagonistic activity against Alpha-1B adrenergic receptor determined using phenylephrine challenge in rat spleen isolated tissues.; type: functional, tissue-based; settings: read-out: pA2 (converted)
T4 sequence (P15823 whole entry): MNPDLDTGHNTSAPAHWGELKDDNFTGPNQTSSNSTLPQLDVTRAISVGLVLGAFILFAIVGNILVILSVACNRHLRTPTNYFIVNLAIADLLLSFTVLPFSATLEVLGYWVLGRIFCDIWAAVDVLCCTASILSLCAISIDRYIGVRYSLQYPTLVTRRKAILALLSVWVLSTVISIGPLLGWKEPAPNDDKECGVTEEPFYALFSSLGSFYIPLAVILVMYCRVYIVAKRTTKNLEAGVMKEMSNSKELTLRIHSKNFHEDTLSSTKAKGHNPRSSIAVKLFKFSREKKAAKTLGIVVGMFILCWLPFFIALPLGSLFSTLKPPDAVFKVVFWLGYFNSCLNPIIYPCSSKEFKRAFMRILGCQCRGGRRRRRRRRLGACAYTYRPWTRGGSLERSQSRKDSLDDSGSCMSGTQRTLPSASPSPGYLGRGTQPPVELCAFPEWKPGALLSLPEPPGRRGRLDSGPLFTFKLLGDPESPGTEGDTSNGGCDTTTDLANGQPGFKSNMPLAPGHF

[8] = molecular target: T2, Alpha-1D adrenergic receptor; experiment: Antagonistic activity against Alpha-1D adrenergic receptor determined using phenylephrine challenge in rat aorta isolated tissues.; type: functional, tissue-based; settings: read-out: pA2 (converted)
[9] = molecular target: T5, Alpha-1B adrenergic receptor (Rattus norvegicus) (UniProt P15823); experiment: Effective concentration in vitro against rat spleen Alpha-1B adrenergic receptor (EC50 < 15%) at a concentration of 10 uM; NA is not active; type: tissue-based
T5 sequence (whole entry): T4 sequence (P15823 whole entry)

[10] = molecular target: T2, Alpha-1D adrenergic receptor; experiment: Binding affinity towards rat cloned Alpha-1D adrenergic receptor; value ranges from (5.5 -13)
[11] = molecular target: T3, Alpha-1A adrenergic receptor; experiment: Binding affinity towards rat submaxillary gland Alpha-1 adrenergic receptor; value ranges from (6.2 - 15)
Rattus norvegicus [12] = organism: Rattus norvegicus; experiment: In vitro percent efficacy of compound was tested rat spleen; type: functional
[13] = molecular target: T1, Alpha-1B adrenergic receptor; experiment: Binding affinity towards hamster cloned Alpha-1B adrenergic receptor mean;value ranges from( 6.4 -14); design: species or system Cricetulus griseus
Rattus norvegicus [14] = organism: Rattus norvegicus; experiment: as §1; type: functional; remark: listed apart in the source
[15] = molecular target: T2, Alpha-1D adrenergic receptor; experiment: Effective concentration in vitro against rat aorta Alpha-1D adrenergic receptor;* indicates EC50 < 15% at a concentration of 10 uM; type: tissue-based
[16] = molecular target: T4, Alpha-1B adrenergic receptor; experiment: Effective concentration in vitro against rat spleen Alpha-1B adrenergic receptor indicates EC50 < 15% at a concentration of 10 uM; type: tissue-based
[17] = molecular target: T2, Alpha-1D adrenergic receptor; experiment: Binding affinity towards rat cloned Alpha-1D adrenergic receptor; value ranges from (1.5 - 1.9)
[18] = molecular target: T3, Alpha-1A adrenergic receptor; experiment: Binding affinity towards rat submaxillary gland Alpha-1 adrenergic receptor; value ranges from (1.6 -2.5)
Rattus norvegicus [19] = organism: Rattus norvegicus; experiment: In vitro percent efficacy of compound was tested in rat spleen; type: functional
[20] = molecular target: T1, Alpha-1B adrenergic receptor; experiment: Binding affinity towards hamster cloned Alpha-1B adrenergic receptor; value ranges from (6.2 -7.7); design: species or system Cricetulus griseus

CS(=O)(=O)Nc1c(O)ccc2c1CCCC2C1=NCCN1 (stereo not drawn)
Ki [1]: 2.9 µM
Efficacy (Rattus norvegicus [2]): 100%
Ki [3]: 1.5 µM
ED20 (Canis familiaris [4]): 0.27 nM/kg
ED5 (Canis familiaris [5]): 0.16 nM/kg
Efficacy (Oryctolagus cuniculus): 88%

CCS(=O)(=O)Nc1cccc(Cc2c[nH]cn2)c1
Ki [6]: 0.14 µM
Kb [7]: 3.98 µM
Kb [8]: 0.631 µM
ED20 (Canis familiaris [4]): 80 nM/kg
ED5 (Canis familiaris [5]): 12 nM/kg
NA [9]: inactive
Efficacy (Oryctolagus cuniculus): 80%

C[C@H](N)[C@H](O)c1ccccc1 [(1R,2S)-PHENYLPROPANOLAMINE]
Ki [10]: 8.4 µM
Ki [11]: 9.8 µM
Efficacy (Rattus norvegicus [12]): 34%
Ki [13]: 9.6 µM
ED20 (Canis familiaris [4]): 330 nM/kg
ED5 (Canis familiaris [5]): 1100 nM/kg
Efficacy (Rattus norvegicus [14]): 91%
EC50 [15]: 58 µM
EC50 [16]: 280 µM
Efficacy (Oryctolagus cuniculus): 68%

COc1ccc(OC)c(C(O)CN)c1 (stereo not drawn) [DESGLYMIDODRINE]
Ki [17]: 1.7 µM
Ki [18]: 2 µM
Efficacy (Rattus norvegicus [19]): 68%
ED20 (Canis familiaris [4]): 250 nM/kg
Ki [20]: 6.9 µM
ED5 (Canis familiaris [5]): 205 nM/kg
Efficacy (Rattus norvegicus [14]): 106%
EC50 [15]: 1.9 µM
EC50 [16]: 85 µM
Efficacy (Oryctolagus cuniculus): 133%
